Experimental data published in ChEMBL document CHEMBL4732121, “Imidazo[1,2-a]quinoxalines for melanoma treatment with original mechanism of action” (Eur J Med Chem, 2021).
Each block holds one compound with its values, some of them ahead of it. Activity calls are given as the source filed them. No cut-off for these calls is given here.

Tests used:
[1] = system: A-375; experiment: Antiproliferative activity against human A-375 cells assessed as reduction in cell viability measured after 96 hrs by MTT assay; format: functional, cell-based; settings: Homo sapiens, A-375, 96 h
Procedure, shortened: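 A375 cells in RPMI-1640 with 10% heat-inactivated FBS, 2 mM L-glutamine and antibiotics, 37°C, 5% CO₂. Seeded at 5000 cells/well and attached overnight, then exposed to 10⁻⁵–3.2.10⁻⁹ M in 0.15% DMSO/medium for 96 h. MTT at 0.5 mg/ml final for 4 h, formazan dissolved in 10% SDS/0.01 M HCl, OD 570 nm. At least three experiments in triplicate; IC50 from sigmoidal dose–response curves.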

[2] = system: A2058; experiment: Antiproliferative activity against human A2058 cells assessed as reduction in cell viability measured after 96 hrs by MTT assay; format: functional, cell-based; settings: A2058, 96 h
[3] = system: MeWo; experiment: Antiproliferative activity against human MeWo cells assessed as reduction in cell viability measured after 96 hrs by MTT assay; format: functional, cell-based
[4] = system: IPC-298; experiment: Antiproliferative activity against human IPC-298 cells assessed as reduction in cell viability measured after 96 hrs by MTT assay; format: functional, cell-based; settings: IPC-298, 96 h
[5] = Inhibition of pig brain tubulin polymerization at 5 uM measured after 45 mins by turbidimetry based spectrophotometric method relative to control; format: tissue-based, Sus scrofa; settings: 0.75 h
[6] = system: A-375; experiment: Antitumor activity against human A-375 cells xenografted in Balb/c nude mouse assessed as reduction in mitotic index at 25 mg/kg, ip administered 3 times a week for 3 weeks measured post last dose; format: functional, organism-based
Procedure, shortened: (§1)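 Balb/c nude mice given 10×10^6 A375 cells in PBS subcutaneously in the right flank under isoflurane. Groups of 6-12 allocated on Day 14 at 110-130 mm^3 mean tumor volume; dosed ip for three weeks. Drug in DMSO/Tween 80 (1:1) diluted with saline; vehicle DMSO/Tween 80/saline (1:1:8). Tumors fixed in buffered 3.7% formalin and read blind by a veterinary pathologist after mid-sagittal section.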

[7] = Toxicity in Balb/c nude mouse xenografted with human A-375 cells assessed as adverse effect at 30 mg/kg, ip administered 5 times a week for 3 weeks; format: organism-based; settings: in vivo, 504 h
[8] = system: A-375; experiment: Antitumor activity against human A-375 cells xenografted in Balb/c nude mouse assessed as reduction in tumor weight at 25 mg/kg, ip administered 3 times a week for 3 weeks measured post last dose; format: functional, organism-based; procedure, shortened: as §1
[9] = system: A-375; experiment: Antitumor activity against human A-375 cells xenografted in Balb/c nude mouse assessed as reduction in cell invasion at 25 mg/kg, ip administered 3 times a week for 3 weeks measured post last dose; format: functional, organism-based; procedure, shortened: as §1
[10] = Cytotoxicity against human PBMC cells assessed as reduction in cell viability at 0.2 mM measured after 96 hrs by MTT assay; format: cell-based; settings: 200 µM
[11] = system: A-375; experiment: Antitumor activity against human A-375 cells xenografted in Balb/c nude mouse assessed as vascularization at 75 mg/kg, ip administered 3 times a week during first week and twice a week for next 2 weeks measured post last dose by trichrome staining based histopathological analysis; format: functional, organism-based; settings: time 3.0 weeks; procedure, shortened: as §1
[12] = Toxicity in Balb/c nude mouse xenografted with human A-375 cells assessed as morbidity at 75 mg/kg, ip administered 3 times a week during first week and twice a week for 2 week; format: organism-based; settings: in vivo, 504 h, time 3 weeks
Procedure, shortened: (§2)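 Balb/c nude mice inoculated s.c. in right flank with 10×10^6 A375 cells in PBS under isoflurane; dosing started once mean tumor volume reached 110-130 mm3, groups allocated Day 14. IP dosing for three weeks; vehicle DMSO/Tween 80 (vol/vol) plus injectable saline (8 vol), solutions made daily. Body weight followed during treatment; gross pathology at study termination; n = 4 mice per group reported.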

[13] = system: A-375; experiment: Antitumor activity against human A-375 cells xenografted in Balb/c nude mouse assessed as reduction in cell invasion at 30 mg/kg, ip administered 5 times a week for 3 weeks measured post last dose; format: functional, organism-based; procedure, shortened: as §1
[14] = system: A-375; experiment: Antitumor activity against human A-375 cells xenografted in Balb/c nude mouse assessed as change in tumor inflammation at 30 mg/kg, ip administered 5 times a week for 3 weeks measured post last dose by trichrome staining based histopathological analysis; format: functional, organism-based; procedure, shortened: as §1
[15] = system: A-375; experiment: Antitumor activity against human A-375 cells xenografted in Balb/c nude mouse assessed as reduction in cell invasion at 75 mg/kg, ip administered 3 times a week during first week and twice a week for next 2 weeks measured post last dose; format: functional, organism-based; settings: time 3.0 weeks; procedure, shortened: as §1
[16] = system: A-375; experiment: Antitumor activity against human A-375 cells xenografted in Balb/c nude mouse assessed as change in tumor inflammation at 75 mg/kg, ip administered 3 times a week during first week and twice a week for next 2 weeks measured post last dose by trichrome staining based histopathological analysis; format: functional, organism-based; settings: time 3.0 weeks; procedure, shortened: as §1
[17] = Toxicity in Balb/c nude mouse xenografted with human A-375 cells assessed as effect on liver pathology at 75 mg/kg, ip administered 3 times a week during first week and twice a week for 2 week measured post last dose by pathological analysis; format: organism-based; settings: in vivo, 504 h, time 3 weeks; procedure, shortened: as §2
[18] = Toxicity in Balb/c nude mouse xenografted with human A-375 cells assessed as mortality at 75 mg/kg, ip administered 3 times a week during first week and twice a week for 2 week; format: organism-based; settings: in vivo, 504 h, time 3 weeks; procedure, shortened: as §2
[19] = system: A-375; experiment: Antitumor activity against human A-375 cells xenografted in Balb/c nude mouse assessed as reduction in tumor size at 30 mg/kg, ip administered 5 times a week for 3 weeks by caliper method; format: functional, organism-based; procedure, shortened: as §1
[20] = system: A-375; experiment: Antitumor activity against human A-375 cells xenografted in Balb/c nude mouse assessed as reduction in tumor size at 75 mg/kg, ip administered 3 times a week during first week and twice a week for 2 week by caliper method relative to control; format: functional; parameters: scale not given: the % may be the effect or the level left; settings: time 3 weeks; procedure, shortened: as §1
[21] = system: A-375; experiment: Antitumor activity against human A-375 cells xenografted in Balb/c nude mouse assessed as vascularization at 30 mg/kg, ip administered 5 times a week for 3 weeks measured post last dose by trichrome staining based histopathological analysis; format: functional, organism-based; procedure, shortened: as §1
[22] = system: A-375; experiment: Antitumor activity against human A-375 cells xenografted in Balb/c nude mouse assessed as change in tumor stroma at 75 mg/kg, ip administered 3 times a week during first week and twice a week for next 2 weeks measured post last dose by trichrome staining based histopathological analysis; format: functional, organism-based; settings: time 3.0 weeks; procedure, shortened: as §1
[23] = system: A-375; experiment: Antitumor activity against human A-375 cells xenografted in Balb/c nude mouse assessed as reduction in tumor weight at 75 mg/kg, ip administered 3 times a week during first week and twice a week for next 2 weeks measured post last dose; format: functional, organism-based; settings: time 3.0 weeks; procedure, shortened: as §1
[24] = system: A-375; experiment: Antitumor activity against human A-375 cells xenografted in Balb/c nude mouse assessed as vascularization at 25 mg/kg, ip administered 3 times a week for 3 weeks measured post last dose by trichrome staining based histopathological analysis; format: functional, organism-based; procedure, shortened: as §1
[25] = system: A-375; experiment: Antitumor activity against human A-375 cells xenografted in Balb/c nude mouse assessed as reduction in mitotic index at 75 mg/kg, ip administered 3 times a week during first week and twice a week for next 2 weeks measured post last dose; format: functional, organism-based; settings: time 3.0 weeks; procedure, shortened: as §1
[26] = Toxicity in Balb/c nude mouse xenografted with human A-375 cells assessed as change in body weight at 30 mg/kg, ip administered 5 times a week for 3 weeks; format: organism-based; settings: in vivo, 504 h
[27] = Toxicity in Balb/c nude mouse xenografted with human A-375 cells assessed as effect on gut pathology at 75 mg/kg, ip administered 3 times a week during first week and twice a week for 2 week measured post last dose by pathological analysis; format: organism-based; settings: in vivo, 504 h, time 3 weeks; procedure, shortened: as §2
[28] = system: A-375; experiment: Antitumor activity against human A-375 cells xenografted in Balb/c nude mouse assessed as reduction in tumor size at 25 mg/kg, ip administered 3 times a week for 3 weeks by caliper method relative to control; format: functional; parameters: scale not given: the % may be the effect or the level left; procedure, shortened: as §1
[29] = system: A-375; experiment: Antitumor activity against human A-375 cells xenografted in ip dosed Balb/c nude mouse assessed as reduction in tumor size administered 3 times a week for 3 weeks by caliper method; format: functional, organism-based; settings: dose 25-75 mg/kg
[30] = system: A-375; experiment: Antitumor activity against human A-375 cells xenografted in ip dosed Balb/c nude mouse assessed as reduction in tumor weight administered 3 times a week for 3 weeks measured post last dose; format: functional, organism-based; settings: dose 25-75 mg/kg
[31] = Toxicity in Balb/c nude mouse xenografted with human A-375 cells assessed as effect on pancreas pathology at 75 mg/kg, ip administered 3 times a week during first week and twice a week for 2 week measured post last dose by pathological analysis; format: organism-based; settings: in vivo, 504 h, time 3 weeks; procedure, shortened: as §2
[32] = system: A-375; experiment: Antitumor activity against human A-375 cells xenografted in Balb/c nude mouse assessed as change in tumor stroma at 25 mg/kg, ip administered 3 times a week for 3 weeks measured post last dose by trichrome staining based histopathological analysis; format: functional, organism-based; procedure, shortened: as §1
[33] = Toxicity in Balb/c nude mouse xenografted with human A-375 cells assessed as reduction in body weight at 75 mg/kg, ip administered 3 times a week during first week and twice a week for 2 week; format: organism-based; settings: in vivo, 504 h, time 3 weeks; procedure, shortened: as §2
[34] = Toxicity in Balb/c nude mouse xenografted with human A-375 cells assessed as pathological changes at 30 mg/kg, ip administered 5 times a week for 3 weeks measured post last dose by histopathological analysis; format: organism-based; settings: in vivo, 504 h
[35] = Toxicity in Balb/c nude mouse xenografted with human A-375 cells assessed as effect on spleen pathology at 75 mg/kg, ip administered 3 times a week during first week and twice a week for 2 week measured post last dose by pathological analysis; format: organism-based; settings: in vivo, 504 h, time 3 weeks; procedure, shortened: as §2
[36] = system: A-375; experiment: Antitumor activity against human A-375 cells xenografted in Balb/c nude mouse assessed as reduction in tumor weight at 30 mg/kg, ip administered 5 times a week for 3 weeks measured post last dose; format: functional, organism-based; procedure, shortened: as §1
[37] = system: A-375; experiment: Antitumor activity against human A-375 cells xenografted in Balb/c nude mouse assessed as reduction in mitotic index at 30 mg/kg, ip administered 5 times a week for 3 weeks measured post last dose; format: functional, organism-based; procedure, shortened: as §1
[38] = system: A-375; experiment: Antitumor activity against human A-375 cells xenografted in Balb/c nude mouse assessed as change in tumor inflammation at 25 mg/kg, ip administered 3 times a week for 3 weeks measured post last dose by trichrome staining based histopathological analysis; format: functional, organism-based; procedure, shortened: as §1
[39] = system: A-375; experiment: Antitumor activity against human A-375 cells xenografted in Balb/c nude mouse assessed as change in tumor stroma at 30 mg/kg, ip administered 5 times a week for 3 weeks measured post last dose by trichrome staining based histopathological analysis; format: functional, organism-based; procedure, shortened: as §1

SMILES: COc1ccc(-c2cnc3c(N)nccn23)cc1OC
IC50 [1]: > 10000 nM

SMILES: Oc1ccc(-c2cnc3c(O)nc4ccccc4n23)cc1O
IC50 [1]: > 10000 nM

SMILES: NCCCNc1nc2ccccc2n2c(-c3ccc(O)c(O)c3)cnc12
IC50 [1]: 5590 nM

SMILES: CNc1nc2ccc(C(F)(F)F)cc2n2c(-c3ccc(OC)c(OC)c3)cnc12
IC50 [1]: > 10000 nM

SMILES: CNc1nc2ccccc2n2c(-c3ccc(O)c(O)c3)cnc12
Activity [6]: Active
IC50 [2]: 4 nM
Activity [7]: Non-Toxic
Activity [8]: Active
Activity [9]: Active
Activity [10]: Non-Toxic
Activity [11]: inactive
Activity [12]: Toxic
Activity [13]: Active
Activity [14]: inactive
Activity [15]: Active
Activity [16]: inactive
Activity [17]: Toxic
IC50 [3]: 3 nM
Activity [18]: Toxic
Activity [19]: Active
Activity [20]: 80%
Activity [21]: inactive
Activity [22]: inactive
Activity [23]: Active
Activity [24]: inactive
Activity [25]: Active
IC50 [4]: 40 nM
Activity [26]: Non-Toxic
Activity [27]: Toxic
Activity [28]: 50%
Activity [29]: Dose-dependent effect
Activity [30]: Dose-dependent effect
Activity [31]: Toxic
Activity [32]: inactive
Activity [33]: Toxic
IC50 [1]: 3 nM
Activity [34]: Non-Toxic
Activity [35]: Toxic
Activity [36]: Active
Activity [37]: Active
Activity [38]: inactive
inhibition (INH) [5]: Not Active
Activity [39]: inactive

SMILES: Oc1ccc(-c2cnc3c(N4CCNCC4)nc4ccccc4n23)cc1O
IC50 [1]: > 10000 nM

SMILES: COc1ccc(-c2cnc3c(NCCCCCCNC(=O)OC(C)(C)C)nc4ccccc4n23)cc1OC
IC50 [1]: > 10000 nM

SMILES: CNc1nc2ccc(C(F)(F)F)cc2n2c(-c3ccc(O)c(O)c3)cnc12
IC50 [1]: > 10000 nM

Second part, led by results:

IC50 [1]: 2350 nM
SMILES: CNc1nc2ccccc2n2c(Br)cnc12

IC50 [1]: 414 nM
SMILES: COc1ccc(-c2cnc3c(N(C)C)nc4ccccc4n23)cc1OC

IC50 [1]: 1280 nM
SMILES: NCCNc1nc2ccccc2n2c(-c3ccc(O)c(O)c3)cnc12

IC50 [1]: 199 nM
SMILES: CNc1nc2cc(OC(F)(F)F)ccc2n2c(-c3ccc(O)c(O)c3)cnc12

IC50 [1]: 383 nM
inhibition (INH) [5]: 84%
SMILES: CNc1nc2ccccc2n2c(-c3cccc(OC)c3)cnc12
IC50 [2]: 185 nM
IC50 [3]: 125 nM
IC50 [4]: 469 nM

IC50 [1]: 2930 nM
SMILES: COc1ccc(-c2cnc3c(OC)nc4ccccc4n23)cc1OC
